Laboratory results from ChEMBL document CHEMBL1155457, “Discovery of the dual orexin receptor antagonist [(7R)-4-(5-chloro-1,3-benzoxazol-2-yl)-7-methyl-1,4-diazepan-1-yl][5-methyl-2-(2H-1,2,3-triazol-2-yl)phenyl]methanone (MK-4305) for the treatment of insomnia” (J Med Chem, 2010).
The source made the active and inactive calls. The calls are words filed in the database; no cut-off is given here.

Columns and labels:
Rattus norvegicus [1] = assay: Antiinsomnic activity in Sprague-Dawley rat assessed as increase in delta sleep duration at 10 mg/kg/day, po measured with 3 to 4 hrs post last dose; assay type: functional, organism-based
How it was run: (§1)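 Rats carried telemetry implants recording ECoG/EMG (sampled at 500 Hz) and had recovered at least 2 weeks after surgery. They were on a 12:12 light cycle with lights off at 04:00. After 2 days of vehicle habituation, four rats were dosed by oral gavage in 20% aqueous TPGS at 09:00, 5 h into the active phase. The design was a one-week crossover against vehicle. Recording ran 23 h; stages were auto-scored in 30-min bins, averaged over 7 days and compared by mixed-model ANOVA at each time point.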

[2] = Clearance in dog at 0.5 mg/kg, iv; assay type: ADME, organism-based, Canis lupus familiaris; parameters: dose 0.5 mg/kg, route intravenous; conditions: in vivo
How it was run: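 Dogs received an IV dose with DMSO as vehicle (n = 3). Clearance was derived from plasma pharmacokinetics.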

[3] = Volume of distribution at steady state in rat at 2 mg/kg, iv; assay type: ADME, organism-based; parameters: dose 2 mg/kg, route intravenous; conditions: in vivo, read-out: Vdss
How it was run: (§2)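 IV PK in DMSO vehicle: rat at 2 mg/kg, dog at 0.5 mg/kg. Clearance, Vd_ss and terminal half-life were derived from plasma levels.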

[4] = AUC in dog at 3 mg/kg, po; assay type: ADME, organism-based, Canis lupus familiaris; parameters: dose 3 mg/kg, route oral; conditions: plasma
Orexin receptor type 2 [5] = biological target: T1, Orexin receptor type 2 (Homo sapiens, UniProt O43614); assay: Displacement of [3H](S)-N-(2-(1H-pyrrol-1-yl)phenyl)-1-(2-(1-methyl-1H-benzo[d]imidazol-2-ylthio)acetyl)pyrrolidine-2-carboxamide from human OX2R expressed in CHO cells after 3 hrs by scintillation counting; assay type: cell-based
T1 sequence (O43614 whole entry): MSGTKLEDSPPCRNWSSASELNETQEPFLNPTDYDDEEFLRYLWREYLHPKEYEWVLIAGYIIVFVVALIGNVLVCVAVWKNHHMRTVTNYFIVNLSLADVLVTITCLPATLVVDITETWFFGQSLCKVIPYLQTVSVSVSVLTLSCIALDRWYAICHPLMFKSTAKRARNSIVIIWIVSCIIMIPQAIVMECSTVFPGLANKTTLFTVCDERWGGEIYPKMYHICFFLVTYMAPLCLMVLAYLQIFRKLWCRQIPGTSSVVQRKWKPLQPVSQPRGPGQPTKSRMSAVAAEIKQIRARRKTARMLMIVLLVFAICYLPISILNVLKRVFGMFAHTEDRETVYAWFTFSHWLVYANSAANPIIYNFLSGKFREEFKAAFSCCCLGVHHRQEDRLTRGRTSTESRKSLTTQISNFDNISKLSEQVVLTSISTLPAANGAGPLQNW

Rattus norvegicus [6] = assay: Antiinsomnic activity in Sprague-Dawley rat assessed as decrease in light sleep duration at 10 mg/kg/day, po measured with 3 to 4 hrs post last dose; assay type: functional, organism-based; how it was run: as §1
[7] = Terminal half life in rat at 2 mg/kg, iv; assay type: ADME, organism-based; parameters: dose 2 mg/kg, route intravenous; conditions: in vivo, read-out: beta t1/2 (converted); how it was run: as §2
[8] = Terminal half life in dog at 0.5 mg/kg, iv; assay type: ADME, organism-based, Canis lupus familiaris; parameters: dose 0.5 mg/kg, route intravenous; conditions: in vivo, read-out: beta t1/2 (converted); how it was run: as §2
Rattus norvegicus [9] = assay: Antiinsomnic activity in Sprague-Dawley rat assessed as decrease in active wake duration at 10 mg/kg/day, po […]; assay type: functional, organism-based; how it was run: as §1
Rattus norvegicus [10] = assay: Antiinsomnic activity in Sprague-Dawley rat assessed as increase in rapid-eye movement at 10 mg/kg/day, po measured with 3 to 4 hrs post last dose; assay type: functional, organism-based; how it was run: as §1
[11] = Oral bioavailability in rat at 100 mg/kg; assay type: ADME, organism-based; conditions: in vivo
How it was run: (§3)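 Rats dosed orally by gavage as the HCl salt in 20% TPGS. Plasma drug levels were followed to give AUC, Cmax and oral bioavailability.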

[12] = Cmax in rat at 100 mg/kg, po; assay type: ADME, organism-based; parameters: dose 100 mg/kg, route oral; conditions: in vivo; how it was run: as §3
[13] = AUC in rat at 100 mg/kg, po; assay type: ADME, organism-based; parameters: dose 100 mg/kg, route oral; conditions: plasma; how it was run: as §3
[14] = Cmax in dog at 3 mg/kg, po; assay type: ADME, organism-based, Canis lupus familiaris; parameters: dose 3 mg/kg, route oral; conditions: in vivo
[15] = Volume of distribution at steady state in dog at 0.5 mg/kg, iv; assay type: ADME, organism-based, Canis lupus familiaris; parameters: dose 0.5 mg/kg, route intravenous; conditions: in vivo, read-out: Vdss; how it was run: as §2
Liver microsomes = assay: Idiosyncratic toxicity in human liver microsomes assessed GSH-derived reactive electrophilic adduct formation at 10 uM after 60 mins by UPLC/HRMS analysis relative to labetalol; parameters: species or system Microsome; conditions: 1 h
How it was run: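 Pooled human liver microsomes (1 mg/mL protein) were incubated 60 min at 37 °C in 100 mM potassium phosphate pH 7.4. The mix held 10 μM compound, 1 mM MgCl2, 1 mM EDTA, 5 mM GSH and 1 mM NADPH. After quenching, GSH adducts were detected by UPLC/HRMS. Summed adduct peak areas were divided by the labetalol internal-standard area.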

Orexin receptor type 2 [16] = biological target: T1, Orexin receptor type 2; assay: Antagonist activity at human OX2R expressed in CHO cells assessed as inhibition of orexin-A-induced intracellular calcium mobilization after 5 mins by FLIPR assay; assay type: functional, cell-based
[17] = biological target: T2, Orexin/Hypocretin receptor type 1 (Homo sapiens, UniProt O43613); assay: Displacement of [3H]N-cyclobutyl-5-methyl-N-(2-(1-methyl-1H-benzo[d]imidazol-2-ylthio)ethyl)-2-(2H-1,2,3-triazol-2-yl)benzamide from human OX1R expressed in CHO cells after 20 hrs by scintillation counting; assay type: cell-based
T2 sequence (O43613 whole entry): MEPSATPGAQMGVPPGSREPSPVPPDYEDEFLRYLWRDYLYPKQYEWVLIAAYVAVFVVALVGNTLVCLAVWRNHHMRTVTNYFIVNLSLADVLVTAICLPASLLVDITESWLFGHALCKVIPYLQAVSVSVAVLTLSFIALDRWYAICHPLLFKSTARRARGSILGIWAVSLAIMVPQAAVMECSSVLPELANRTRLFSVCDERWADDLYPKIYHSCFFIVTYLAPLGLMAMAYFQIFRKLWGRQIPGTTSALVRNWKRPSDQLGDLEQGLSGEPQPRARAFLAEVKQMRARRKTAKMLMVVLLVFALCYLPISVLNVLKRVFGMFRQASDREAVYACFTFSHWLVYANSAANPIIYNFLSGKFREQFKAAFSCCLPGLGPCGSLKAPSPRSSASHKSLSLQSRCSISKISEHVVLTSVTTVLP

[18] = biological target: T2, Orexin/Hypocretin receptor type 1; assay: Displacement of [3H](S)-N-(biphenyl-2-yl)-1-(2-(1-methyl-1H-benzo[d]imidazol-2-ylthio)acetyl)pyrrolidine-2-carboxamide from human OX1R expressed in CHO cells after 3 hrs by scintillation counting; assay type: cell-based
[19] = biological target: T2, Orexin/Hypocretin receptor type 1; assay: Antagonist activity at human OX1R expressed in CHO cells assessed as inhibition of orexin-A-induced intracellular calcium mobilization after 5 mins by FLIPR assay; assay type: functional, cell-based
[20] = Drug level in Sprague-Dawley rat CSF at 10 mg/kg/day, po after 1 hr; assay type: ADME, organism-based, Cerebrospinal fluid; parameters: route oral; conditions: read-out: Drug uptake
[21] = Oral bioavailability in rat at 10 mg/kg; assay type: ADME, organism-based; conditions: in vivo
[22] = Fraction unbound in rat plasma; assay type: ADME, cell-free
[23] = Oral bioavailability in dog at 3 mg/kg; assay type: ADME, organism-based, Canis lupus familiaris; conditions: in vivo
[24] = Clearance in rat at 10 mg/kg, iv; assay type: ADME, organism-based; parameters: dose 10 mg/kg, route intravenous; conditions: in vivo
[25] = Lipophilicity, log P of the compound; assay type: physicochemical; conditions: octanol/water
[26] = Drug level in Sprague-Dawley rat plasma at 10 mg/kg/day, po after 1 hr; assay type: ADME, organism-based; parameters: route oral; conditions: read-out: Drug uptake

| SMILES | clearance [2] | Ki (Orexin receptor type 2 [5]) | Ratio (Liver microsomes) | IC50 (Orexin receptor type 2 [16]) | Ki [17] | Ki [18] | IC50 [19] | bioavailability [23] | further results |
| --- | --- | --- | --- | --- | --- | --- | --- | --- | --- |
| Cc1ccc(-n2nccn2)c(C(=O)N2CCCN(c3ncc4ccccc4n3)CC2)c1 | 11.6 mL/min/kg | 0.59 nM | 5 |  |  |  |  |  | Activity (Rattus norvegicus [1]): Active; Vd [3]: 1.08 L/kg; AUC [4]: 1.81 µM·h; Activity (Rattus norvegicus [6]): Active; half-life [7]: 21 min; half-life [8]: 76.8 min; Activity (Rattus norvegicus [9]): Active; Activity (Rattus norvegicus [10]): Active; bioavailability [11]: 2%; Cmax [12]: 650 nM; AUC [13]: 1.5 µM·h; Cmax [14]: 1440 nM; Vd [15]: 0.86 L/kg |
| C[C@@H]1CCN(c2ncc3ccccc3n2)CCN1C(=O)c1ccccc1-n1nccn1 | 6.4 mL/min/kg | 0.47 nM |  | 18 nM | 6.2 nM | 6.2 nM | 26 nM |  |  |
| Cc1ccc(-n2nccn2)c(C(=O)N2CCN(c3nc4ccccc4o3)CC[C@H]2C)c1 | 2.4 mL/min/kg | 3.2 nM |  | 57 nM | 4.1 nM | 4.1 nM | 24 nM |  |  |
| Cc1ccc(-n2nccn2)c(C(=O)N2CCN(c3ncc4cc(F)ccc4n3)CC[C@H]2C)c1 | 5.2 mL/min/kg |  |  |  |  |  |  | 37% | Activity (Rattus norvegicus [1]): Active; concentration at 1 h [20]: 1000 nM; bioavailability [21]: 47%; Activity (Rattus norvegicus [6]): Active; fraction unbound [22]: 0.03; Activity (Rattus norvegicus [9]): Active; Activity (Rattus norvegicus [10]): Active; clearance [24]: 33 mL/min/kg; logP [25]: 3; concentration at 1 h [26]: 20 nM |
| C[C@@H]1CCN(c2cnc3cc(F)c(F)cc3n2)CCN1C(=O)c1ccccc1-n1nccn1 | 4.9 mL/min/kg | 0.25 nM | 3.7 | 32 nM | 1.8 nM | 1.8 nM | 28 nM | 15% |  |
| C[C@H]1CCN(c2ncc3ccccc3n2)CCN1C(=O)c1ccccc1-n1nccn1 |  | 8.5 nM |  |  | 54 nM | 54 nM |  |  |  |
| C[C@@H]1CCN(c2ncc3c(n2)CCCC3)CCN1C(=O)c1ccccc1-n1nccn1 | 9.2 mL/min/kg | 0.28 nM | 0.7 | 28 nM | 0.78 nM | 0.78 nM | 24 nM |  |  |
| Cc1ccc(-n2nccn2)c(C(=O)N2CCN(c3ncc4ccccc4n3)CC[C@H]2C)c1 | 6 mL/min/kg | 0.36 nM |  | 30 nM | 0.39 nM | 0.39 nM | 30 nM | < 5% |  |
